ChEMBL document CHEMBL1134594 (J Med Chem, 2001)
Where a SMILES comes first, the peptide text is derived from it. Bridges are numbered along the chain shown (N, C = ends).

Columns and labels:
[1] = target: Adenylate cyclase (Rattus norvegicus) (UniProt D4A3N4+P26770+Q04400+P26769+Q03343+P40146+Q8CFM9+P21932); assay: Adenylate cyclase activity measured as percentage stimulation; format: protein assay; set-up: concentration or dose not given beside the values
Glucagon receptor = Glucagon receptor (Rattus norvegicus, UniProt P30082); assay: Glucagon receptor binding measured as 50% inhibitory concentration
How it was run: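 Membranes (50 µg protein) were taken from the livers of male Sprague Dawley rats (200-250 g), purified on a sucrose gradient. […] Nonspecific binding was defined with excess unlabeled peptide and subtracted. Run in triplicate, repeated twice.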

Adenylate cyclase = assay: Adenylate cyclase activity measured as 50% inhibitory concentration; format: protein assay

Glucagon receptor, sequence (P30082 whole entry): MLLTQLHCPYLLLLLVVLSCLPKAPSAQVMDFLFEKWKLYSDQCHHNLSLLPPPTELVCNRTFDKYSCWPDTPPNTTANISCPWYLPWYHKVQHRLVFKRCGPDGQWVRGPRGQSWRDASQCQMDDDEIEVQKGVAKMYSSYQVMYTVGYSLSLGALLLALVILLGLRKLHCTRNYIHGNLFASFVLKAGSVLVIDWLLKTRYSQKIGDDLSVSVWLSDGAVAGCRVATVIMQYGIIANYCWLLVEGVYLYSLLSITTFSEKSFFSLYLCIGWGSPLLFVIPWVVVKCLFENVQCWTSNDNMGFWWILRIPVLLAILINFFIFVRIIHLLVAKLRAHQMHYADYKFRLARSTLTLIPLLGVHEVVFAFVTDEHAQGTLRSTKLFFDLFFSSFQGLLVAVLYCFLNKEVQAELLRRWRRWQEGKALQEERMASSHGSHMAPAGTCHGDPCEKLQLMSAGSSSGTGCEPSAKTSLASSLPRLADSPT

CSCC[C@H](NC(=O)[C@H](CC(C)C)NC(=O)[C@H](Cc1c[nH]c2ccccc12)NC(=O)[C@H](CCC(N)=O)NC(=O)[C@@H](NC(=O)[C@H](Cc1ccccc1)NC(=O)[C@@H]1CCC(=O)NCCCC[C@H](NC(=O)[C@H](CO)NC(=O)[C@H](CC(=O)O)NC(=O)[C@H](CC(C)C)NC(=O)[C@H](Cc2ccc(O)cc2)NC(=O)[C@H](CCCCN)NC(=O)[C@H](CO)NC(=O)[C@H](Cc2ccc(O)cc2)NC(=O)[C@H](CC(=O)O)NC(=O)[C@H](CO)NC(=O)[C@@H](NC(=O)[C@H](Cc2ccccc2)NC(=O)[C@@H](NC(=O)CNC(=O)[C@H](CCC(N)=O)NC(=O)[C@H](CO)NC(=O)[C@@H](N)Cc2c[nH]cn2)[C@@H](C)O)[C@@H](C)O)C(=O)N[C@@H](CCCN=C(N)N)C(=O)N[C@@H](C)C(=O)N[C@@H](CCC(N)=O)C(=O)N1)C(C)C)C(=O)N[C@@H](CC(N)=O)C(=O)N[C@H](C(=O)O)[C@@H](C)O was tested, and the Activity [1] was 98%, the IC50 (Glucagon receptor) was 0.24 nM and the EC50 (Adenylate cyclase) was 0.27 nM.

For CSCC[C@H](NC(=O)[C@H](CC(C)C)NC(=O)[C@H](Cc1c[nH]c2ccccc12)NC(=O)[C@H](CCC(N)=O)NC(=O)[C@@H](NC(=O)[C@H](Cc1ccccc1)NC(=O)[C@H](CC(=O)O)NC(=O)[C@H](CCC(N)=O)NC(=O)[C@H](C)NC(=O)[C@H](CCCN=C(N)N)NC(=O)[C@H](CCCN=C(N)N)NC(=O)[C@H](CO)NC(=O)[C@H](CC(=O)O)NC(=O)[C@H](CC(C)C)NC(=O)[C@H](Cc1ccc(O)cc1)NC(=O)[C@H](CCCCN)NC(=O)[C@H](CO)NC(=O)[C@H](Cc1ccc(O)cc1)NC(=O)[C@H](CC(=O)O)NC(=O)[C@H](CO)NC(=O)[C@H](CS)NC(=O)[C@H](Cc1ccccc1)NC(=O)[C@@H](NC(=O)CNC(=O)[C@H](CCC(N)=O)NC(=O)[C@H](CS)NC(=O)[C@@H](N)Cc1c[nH]cn1)[C@@H](C)O)C(C)C)C(=O)N[C@@H](CC(N)=O)C(=O)N[C@H](C(=O)O)[C@@H](C)O (H-HCQGTFCSDYSKYLDSRRAQDFVQWLMNT-OH), the IC50 (Glucagon receptor) was 5.6 nM.

With CSCC[C@H](NC(=O)[C@H](CC(C)C)NC(=O)[C@H](Cc1c[nH]c2ccccc12)NC(=O)[C@H](CCC(N)=O)NC(=O)[C@@H](NC(=O)[C@H](Cc1ccccc1)NC(=O)[C@H](CC(=O)O)NC(=O)[C@H](CCC(N)=O)NC(=O)[C@H](C)NC(=O)[C@H](CCCN=C(N)N)NC(=O)[C@H](CCCN=C(N)N)NC(=O)[C@H](CO)NC(=O)[C@H](CC(=O)O)NC(=O)[C@H](CC(C)C)NC(=O)[C@H](Cc1ccc(O)cc1)NC(=O)[C@H](CCCCN)NC(=O)[C@H](CO)NC(=O)[C@H](Cc1ccc(O)cc1)NC(=O)[C@H](CC(=O)O)NC(=O)[C@H](CO)NC(=O)[C@@H]1CSSC[C@H](NC(=O)[C@@H](N)Cc2c[nH]cn2)C(=O)N[C@@H](CCC(N)=O)C(=O)NCC(=O)N[C@@H]([C@@H](C)O)C(=O)N[C@@H](Cc2ccccc2)C(=O)N1)C(C)C)C(=O)N[C@@H](CC(N)=O)C(=O)N[C@H](C(=O)O)[C@@H](C)O (H-HCQGTFCSDYSKYLDSRRAQDFVQWLMNT-OH; disulfide 2-7) the Activity [1] was 23%, the IC50 (Glucagon receptor) was 101 nM and the EC50 (Adenylate cyclase) was 9200 nM.

For CSCC[C@H](NC(=O)[C@H](CC(C)C)NC(=O)[C@H](Cc1c[nH]c2ccccc12)NC(=O)[C@H](CCC(N)=O)NC(=O)[C@@H](NC(=O)[C@H](Cc1ccccc1)NC(=O)[C@H](CC(=O)O)NC(=O)[C@H](CCC(N)=O)NC(=O)[C@H](C)NC(=O)[C@H](CCCN=C(N)N)NC(=O)[C@H](CCCN=C(N)N)NC(=O)[C@H](CO)NC(=O)[C@H](CC(=O)O)NC(=O)[C@H](CC(C)C)NC(=O)[C@H](Cc1ccc(O)cc1)NC(=O)[C@H](CCCCN)NC(=O)[C@H](CO)NC(=O)[C@H](Cc1ccc(O)cc1)NC(=O)[C@H](CS)NC(=O)[C@H](CO)NC(=O)[C@@H](NC(=O)[C@H](Cc1ccccc1)NC(=O)[C@@H](NC(=O)[C@H](CS)NC(=O)[C@H](CCC(N)=O)NC(=O)[C@H](CO)NC(=O)[C@@H](N)Cc1c[nH]cn1)[C@@H](C)O)[C@@H](C)O)C(C)C)C(=O)N[C@@H](CC(N)=O)C(=O)N[C@H](C(=O)O)[C@@H](C)O (H-HSQCTFTSCYSKYLDSRRAQDFVQWLMNT-OH), the Activity [1] was 18%, the IC50 (Glucagon receptor) was 3.6 nM and the EC50 (Adenylate cyclase) was 295 nM.

CSCC[C@H](NC(=O)[C@H](CC(C)C)NC(=O)[C@H](Cc1c[nH]c2ccccc12)NC(=O)[C@H](CCC(N)=O)NC(=O)[C@@H](NC(=O)[C@H](Cc1ccccc1)NC(=O)[C@H](CC(=O)O)NC(=O)[C@H](CCC(N)=O)NC(=O)[C@H](C)NC(=O)[C@H](CCCN=C(N)N)NC(=O)[C@H](CCCN=C(N)N)NC(=O)[C@H](CO)NC(=O)[C@H](CC(=O)O)NC(=O)[C@H](CC(C)C)NC(=O)[C@H](Cc1ccc(O)cc1)NC(=O)[C@H](CCCCN)NC(=O)[C@H](CO)NC(=O)[C@H](Cc1ccc(O)cc1)NC(=O)[C@@H]1CSSC[C@H](NC(=O)[C@H](CCC(N)=O)NC(=O)[C@H](CO)NC(=O)[C@@H](N)Cc2c[nH]cn2)C(=O)N[C@@H]([C@@H](C)O)C(=O)N[C@@H](Cc2ccccc2)C(=O)N[C@@H]([C@@H](C)O)C(=O)N[C@@H](CO)C(=O)N1)C(C)C)C(=O)N[C@@H](CC(N)=O)C(=O)N[C@H](C(=O)O)[C@@H](C)O (H-HSQCTFTSCYSKYLDSRRAQDFVQWLMNT-OH; disulfide 4-9) gave an Activity [1] of 7.5%, an IC50 (Glucagon receptor) of 84.5 nM and an EC50 (Adenylate cyclase) of 295 nM.

CSCC[C@H](NC(=O)[C@H](CC(C)C)NC(=O)[C@H](Cc1c[nH]c2ccccc12)NC(=O)[C@H](CCC(N)=O)NC(=O)[C@@H](NC(=O)[C@H](Cc1ccccc1)NC(=O)[C@H](CC(=O)O)NC(=O)[C@H](CCC(N)=O)NC(=O)[C@H](C)NC(=O)[C@H](CCCNC(=N)N)NC(=O)[C@H](CCCNC(=N)N)NC(=O)[C@H](CO)NC(=O)[C@H](CC(=O)O)NC(=O)[C@H](CC(C)C)NC(=O)[C@H](Cc1ccc(O)cc1)NC(=O)[C@H](CS)NC(=O)[C@H](CO)NC(=O)[C@H](Cc1ccc(O)cc1)NC(=O)[C@H](CC(=O)O)NC(=O)[C@H](CO)NC(=O)[C@H](CS)NC(=O)[C@H](Cc1ccccc1)NC(=O)[C@@H](NC(=O)CNC(=O)[C@H](CCC(N)=O)NC(=O)[C@H](CO)NC(=O)[C@@H](N)Cc1cnc[nH]1)[C@@H](C)O)C(C)C)C(=O)N[C@@H](CC(N)=O)C(=O)N[C@H](C(=O)O)[C@@H](C)O (H-HSQGTFCSDYSCYLDSRRAQDFVQWLMNT-OH) showed an IC50 (Glucagon receptor) of 6.4 nM.

In the case of CSCC[C@H](NC(=O)[C@H](CC(C)C)NC(=O)[C@H](Cc1c[nH]c2ccccc12)NC(=O)[C@H](CCC(N)=O)NC(=O)[C@@H](NC(=O)[C@H](Cc1ccccc1)NC(=O)[C@H](CC(=O)O)NC(=O)[C@H](CCC(N)=O)NC(=O)[C@H](C)NC(=O)[C@H](CCCN=C(N)N)NC(=O)[C@H](CCCN=C(N)N)NC(=O)[C@H](CO)NC(=O)[C@H](CC(=O)O)NC(=O)[C@H](CC(C)C)NC(=O)[C@H](Cc1ccc(O)cc1)NC(=O)[C@H](CCCCN)NC(=O)[C@@H]1CCC(=O)NCCCC[C@H](NC(=O)[C@H](Cc2ccccc2)NC(=O)[C@@H](NC(=O)CNC(=O)[C@H](CCC(N)=O)NC(=O)[C@H](CO)NC(=O)[C@@H](N)Cc2c[nH]cn2)[C@@H](C)O)C(=O)N[C@@H](CO)C(=O)N[C@@H](CC(=O)O)C(=O)N[C@@H](Cc2ccc(O)cc2)C(=O)N1)C(C)C)C(=O)N[C@@H](CC(N)=O)C(=O)N[C@H](C(=O)O)[C@@H](C)O (H-HSQGTFKSDYEKYLDSRRAQDFVQWLMNT-OH; lactam 7-11), the Activity [1] is reported as 17% and the EC50 (Adenylate cyclase) is reported as 47 nM.

CSCC[C@H](NC(=O)[C@H](CC(C)C)NC(=O)[C@H](Cc1c[nH]c2ccccc12)NC(=O)[C@H](CCC(N)=O)NC(=O)[C@@H](NC(=O)[C@H](Cc1ccccc1)NC(=O)[C@H](CC(=O)O)NC(=O)[C@H](CCC(N)=O)NC(=O)[C@H](C)NC(=O)[C@H](CCCNC(=N)N)NC(=O)[C@H](CCCNC(=N)N)NC(=O)[C@H](CO)NC(=O)[C@H](CC(=O)O)NC(=O)[C@H](CC(C)C)NC(=O)[C@H](Cc1ccc(O)cc1)NC(=O)[C@H](CCCCN)NC(=O)[C@@H]1CCC(=O)NCCCC[C@H](NC(=O)[C@H](Cc2ccccc2)NC(=O)[C@@H](NC(=O)CNC(=O)[C@H](CCC(N)=O)NC(=O)[C@H](CO)NC(=O)[C@@H](N)Cc2cnc[nH]2)[C@@H](C)O)C(=O)N[C@@H](CO)C(=O)N[C@@H](CC(=O)O)C(=O)N[C@@H](Cc2ccc(O)cc2)C(=O)N1)C(C)C)C(=O)N[C@@H](CC(N)=O)C(=O)N[C@H](C(=O)O)[C@@H](C)O (H-HSQGTFKSDYEKYLDSRRAQDFVQWLMNT-OH; lactam 7-11) showed an IC50 (Glucagon receptor) of 13.6 nM.

With CSCC[C@H](NC(=O)[C@H](CC(C)C)NC(=O)[C@H](Cc1c[nH]c2ccccc12)NC(=O)[C@H](CCC(N)=O)NC(=O)[C@@H](NC(=O)[C@H](Cc1ccccc1)NC(=O)[C@H](CC(=O)O)NC(=O)[C@H](CCC(N)=O)NC(=O)[C@H](C)NC(=O)[C@H](CCCN=C(N)N)NC(=O)[C@@H]1CCC(=O)NCCCC[C@H](NC(=O)[C@H](CCCCN)NC(=O)[C@H](CO)NC(=O)[C@H](Cc2ccc(O)cc2)NC(=O)[C@H](CC(=O)O)NC(=O)[C@H](CO)NC(=O)[C@@H](NC(=O)[C@H](Cc2ccccc2)NC(=O)[C@@H](NC(=O)CNC(=O)[C@H](CCC(N)=O)NC(=O)[C@H](CO)NC(=O)[C@@H](N)Cc2c[nH]cn2)[C@@H](C)O)[C@@H](C)O)C(=O)N[C@@H](CC(C)C)C(=O)N[C@@H](CC(=O)O)C(=O)N[C@@H](CO)C(=O)N1)C(C)C)C(=O)N[C@@H](CC(N)=O)C(=O)N[C@H](C(=O)O)[C@@H](C)O (H-HSQGTFTSDYSKKLDSERAQDFVQWLMNT-OH; lactam 13-17) the Activity [1] was 85%, the IC50 (Glucagon receptor) was 1.7 nM and the EC50 (Adenylate cyclase) was 6.3 nM.
